From ChEMBL document CHEMBL1149681, “OSW-1 analogues: modification of the carbohydrate moiety” (Bioorg Med Chem Lett, 2007) come the findings set out here.

Broadly, the IC50 is the concentration needed to halve the response being measured. The low end stands for greater potency, the high end for weaker potency.

Common to all, as to assay type: functional, cell-based
In one assay the test system is HCT-116. Put plainly: Antitumor activity against human HCT116 cells by methylene blue staining method. In short, it runs like this: (§1)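 Cells grown in RPMI1640 with 10% fetal bovine serum, seeded in 96-well plates and cultured overnight at 37 °C, 5% CO2 before serially diluted samples were added. After 3 days of culture, stained 30 min with 0.05% methylene blue in 10 mM Tris pH 8.5, washed with water, dye extracted with 3% HCl, OD660 read. Independent triplicates; IC50 from means. Cisplatin control included in each assay.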

In another assay the test system is MDA-MB-231. Briefly: Antitumor activity against human MDA-MB-231 cells by methylene blue staining method. In short, it runs like this:
as §1

Another assay concerns DLD-1. Briefly: Antitumor activity against human DLD1 cells by methylene blue staining method. In short, it runs like this: as §1
Another assay has as its system A498. Put plainly: Antitumor activity against human A498 cells by methylene blue staining method. In short, it runs like this: as §1
Another assay concerns T47D. Briefly: Antitumor activity against human T47D cells by methylene blue staining method. In short, it runs like this:
as §1

Another assay concerns PC-3. Put plainly: Antitumor activity against human PC3 cells by methylene blue staining method. In short, it runs like this: as §1
For another assay, the system named is UO-31. Briefly: Antitumor activity against human UO31 cells by methylene blue staining method. In short, it runs like this: as §1
Another assay deals with NCI-H460. Put plainly: Antitumor activity against human NCI-H460 cells by methylene blue staining method. In short, it runs like this:
as §1

On to `COc1cccc2c1C(=O)c1c(O)c3c(c(O)c1C2=O)C[C@@](O)(C(=O)CO)C[C@@H]3O[C@H]1C[C@H](N)[C@H](O)[C@H](C)O1` [DOXORUBICIN], for which the IC50 in the assay on HCT-116 is 37 nM; in the assay with MDA-MB-231 it was 100 nM; with DLD-1, 100 nM; in the assay on A498, 35 nM; in the assay on T47D, 27 nM; in the assay on PC-3, 200 nM. For the same compound, the IC50 is 100 nM with UO-31 and 3.7 nM with NCI-H460.
On to `CC(=O)O[C@@H]1[C@@H](O[C@H]2C[C@H]3[C@@H]4CCc5cc(O)ccc5[C@H]4CC[C@]3(C)[C@@]2(O)[C@H](C)C(=O)CCC(C)C)OC[C@@H](O)[C@H]1O[C@@H]1OC[C@@H](O)[C@H](O)[C@H]1O`, for which the figures for the IC50 in the assay with MDA-MB-231 and with NCI-H460 were 6940 nM and 9980 nM, respectively.
On to `COc1ccc(C(=O)O[C@H]2[C@H](O[C@@H]3CCO[C@H](O[C@H]4C[C@H]5[C@@H]6CCc7cc(O)ccc7[C@H]6CC[C@]5(C)[C@@]4(O)[C@H](C)C(=O)CCC(C)C)[C@H]3OC(C)=O)OC[C@@H](O)[C@@H]2O)cc1`, for which the IC50 is 10900 nM in the assay with MDA-MB-231 and 13700 nM with NCI-H460.
`COc1ccc(C(=O)O[C@H]2[C@H](O[C@H]3[C@H](OC(C)=O)[C@@H](O[C@H]4C[C@H]5[C@@H]6CCc7cc(O)ccc7[C@H]6CC[C@]5(C)[C@@]4(O)[C@H](C)C(=O)CCC(C)C)OC[C@H]3O)OC[C@@H](O)[C@@H]2O)cc1`: the IC50 came out at 680 nM in the assay on MDA-MB-231; 1180 nM in the assay on DLD-1; 430 nM with A498; 710 nM in the assay on T47D; 1400 nM in the assay on PC-3; 260 nM in the assay on NCI-H460.
Take `COc1ccc(C(=O)O[C@H]2[C@H](O[C@H]3[C@H](OC(C)=O)[C@@H](O[C@H]4C[C@H]5[C@@H]6CCc7cc(O)ccc7[C@H]6CC[C@]5(C)[C@@]4(O)[C@H](C)C(=O)CCC(C)C)OC[C@H]3F)OC[C@@H](O)[C@@H]2O)cc1`: the IC50 with HCT-116 came out at 2900 nM; in the assay with MDA-MB-231, 850 nM; in the assay on DLD-1, 1720 nM; with A498, 300 nM; in the assay with T47D it was 2810 nM; in the assay with PC-3, 680 nM. Further, the IC50 in the assay with UO-31 was determined as 56 nM; in the assay on NCI-H460, 2590 nM.
For `COc1ccc(C(=O)O[C@@H]2CCO[C@H]2O[C@H]2[C@H](OC(C)=O)[C@@H](O[C@H]3C[C@H]4[C@@H]5CCc6cc(O)ccc6[C@H]5CC[C@]4(C)[C@@]3(O)[C@H](C)C(=O)CCC(C)C)OC[C@H]2O)cc1`, the IC50 with MDA-MB-231 was 18200 nM; with NCI-H460, 5750 nM.
